A short description of the data set: Toxicity liver stage against HepG2, at 10uM. More on the design: test concentration 10 uM, cell line HepG2-A16-CD81EGFP. The data set is classed as cell-based. The conditions noted are these: human, HepG2-A16-CD81EGFP cells; read-out: INHIBITION
An outline of the steps:
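Uninfected HepG2-A16-CD81EGFP cells, 3 × 10^3 per well, 1536-well, plated on prespotted compound at 10 μM final, parasite-free screening media added to match infected plates; puromycin 10 μM positive, DMSO 0.5% negative; run in parallel with 48 h PbLuc assay at 37 °C, 5% CO2; viability by CellTiter-Glo luminescence, normalized to controls.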

Turning to `CC(C)c1nn(C)c(N2CCOCC2)c1CNC(C)c1ccccn1` (configuration not stated), the cytotoxicity at 10 µM was -6.56%.
The value for `CC(C)N1[C@H](Cn2cccn2)C[C@@H]2CN(Cc3ccoc3)CC[C@@H]21` was -153%; that for `Cc1cc(-n2cncn2)n2ncnc2n1` was -4.05%.
For `CN1CCN(C(=O)Cc2cccc(F)c2)Cc2cccnc21` the value was -6.17%.
For `O=C(c1ccc2c(c1)CCO2)N1CCN(c2cnccn2)CC1` the value was -14.4%; for `CCC(C)N(Cc1cccnc1)C(=O)c1ccc(OC)cc1O` (configuration not stated), 8.65%.
For `CC(=O)N1CCCC1c1csc(Nc2cnccn2)n1` (configuration not stated), the cytotoxicity at 10 µM is 2.09%.
As to `Cn1nc(C(=O)N2CCCC2)c2c1CN(CC1CCOCC1)C2`, the cytotoxicity at 10 µM was -2.51%.
The value for `Cc1cccc(C(CNC(=O)NCc2cc[nH]n2)N2CCOCC2)c1` (configuration not stated) was -9.19%.
For `O=C(CCOc1ccc(Cl)cc1)N1CCN(c2cnccn2)CC1` the value was -2.65%; for `O=C(Cc1csc(-c2cccc(Cl)c2)n1)NCc1cccc(C(=O)O)c1`, -0.0616%.
For `COCCCN1CCN(CC2CCCO2)CC1` (configuration not stated) the value was -13.5%; for `CN(C)c1ccc(CNC(=O)c2ccc(Cl)cc2F)cc1`, -8.33%.
`CCn1cc(NC(=O)NCC(O)COc2cccc(F)c2)cn1` (configuration not stated): the cytotoxicity at 10 µM was -2.86%.
In the case of `O=C(NCCc1coc(-c2ccc(F)cc2)n1)NCC1CCOC1` (configuration not stated), the cytotoxicity at 10 µM is -1.94%.
For `Cn1cc(CN2CCCC(CCc3ccc(F)cc3F)C2)cn1` (configuration not stated) the value was -10.4%; for `Cc1ncsc1COC(=O)c1cccc2c1OCCO2`, 1.37%.
In the case of `Fc1cccnc1N1CCOCC2(CCCN(c3nncs3)C2)C1` (configuration not stated), the cytotoxicity at 10 µM was determined as 3.44%.
For `Cc1cccc(CN2CCCC3(CCN(C4CCSCC4)C3)C2=O)c1` (configuration not stated) the value was 2.55%; for `CC(C)N1CCO[C@H]2CN(C(=O)c3ccccn3)C[C@H]21`, -67.6%; for `CN(c1cccc2ccccc12)S(=O)(=O)c1cc(C(=O)O)cs1`, -2.88%.
For `O=C(c1ncn2c1CNS(=O)(=O)c1ccccc1-2)N1CCCCCC1` the value was 9.79%; for `CC(C)Cn1cc(NC(=O)N2CCOC(c3ccccc3)C2)cn1` (configuration not stated), 7.59%; for `O=C(NCc1ccco1)[C@@H]1COC[C@H]2CN(c3ncc(F)cn3)C[C@H]21`, -5.67%.
For `Cc1ccc(C(=O)N2CCSCC2)cc1N1CCNC1=O` the value was -6.33%; for `O=C(O)c1cc(NS(=O)(=O)c2ccccc2F)ccc1N1CCSCC1`, -5.27%.
For the compound `CCc1nc(C(=O)N2CCN(C)CC2C)nn1-c1ccccc1Cl` (configuration not stated), the cytotoxicity at 10 µM was -2.38%.
With `COc1cc(C2CC(=O)c3c(O)cc(O)cc3O2)ccc1O` (configuration not stated), the cytotoxicity at 10 µM was -0.537%.
For the compound `O=C(Cc1csc(-c2ccco2)n1)N1CCN(c2cnccn2)CC1`, the cytotoxicity at 10 µM stood at 0.0241%.
For `CN1CCN(C2COC3(CCN(Cc4ccc(F)cc4)CC3)C2)CC1` (configuration not stated) the value was -97.4%.
The value for `CC(C)Cc1nc(OCC(=O)O)c(C#N)c2c1CCCC2` was -6.14%; that for `COc1cccc(CSc2nnc(C)n2CC(N)=O)c1` was 3.59%; that for `O=C(NC[C@H]1OC[C@@H](NCc2cccs2)[C@@H]1O)N1CCOCC1` was -3.53%.
For `CN1CCOC(CNCc2nc(-c3cccnc3)no2)C1` (configuration not stated) the value was -5.3%.
Take `CC(C)c1noc(C(C)N2CCN(Cc3ccco3)CC2)n1` (configuration not stated): the cytotoxicity at 10 µM is -7.67%.
The value for `CCN1CC2(CC1=O)CN(C(=O)COC)CCN(S(C)(=O)=O)C2` (configuration not stated) was 0.165%; that for `Cc1nc(CN2CCCC(N(C)CC3(O)CCCCC3)C2)no1` (configuration not stated) was -10.3%.
The value for `CC(c1cc(F)ccc1F)N(C)CCS(=O)(=O)CCC(N)=O` (configuration not stated) was -47%; that for `CCC(C)(C)NC(=O)Cn1nc(C)nc1-c1ccccc1` was -15.4%.
For `Cc1cccc(C(=O)N2C[C@@H]3C(CC(=O)N4CCCC4)[C@@H]3C2)n1` (some centres not stated) the value was 1.82%.
With `Cc1ccc(C)c(OCCNC(=O)C2CCOC2)c1` (configuration not stated), the cytotoxicity at 10 µM was -2.73%.
The value for `NC(=O)NC(=O)CCSCc1coc(-c2ccc(F)cc2)n1` was -7.45%; that for `COc1ccc(-c2n[nH]cc2CN(C)Cc2ccoc2)c(F)c1` was -0.174%.
The value for `Cc1nn(C)c(C)c1CCC(=O)N(C)Cc1ccc(C#N)cc1` was -2.45%; that for `c1cc(CN2CCO[C@H]3[C@H](OCC4CCOCC4)CC[C@@H]32)co1` was -117%.
The value for `Cc1noc(C)c1Cn1cc(I)cc(C)c1=O` was 4.92%; that for `CN1C[C@H](O)[C@]2(CCN(Cc3ccc(F)c(F)c3)C2)S1(=O)=O` was -1.42%; that for `O=S(=O)(c1ccc(F)cc1)N1CCCn2cnc(CN3CCCC3)c2C1` was 7.78%.
For the compound `O=C(NCCc1cccc(Cl)c1)C1CCOCC1`, the cytotoxicity at 10 µM is -8.47%.
For `COc1ccc(NS(=O)(=O)c2cnc(NC(C)=O)s2)cc1` the value was 10.9%; for `O=C(c1ccco1)N1CCOC2(COCCN(c3ncccn3)C2)C1` (configuration not stated), -102%.
The value for `CC(=O)N1CCN(C(=O)NCc2ccc(Cl)s2)CC1` was -15.4%; that for `Cc1cnn(C2CCCN(C(=O)CCCOc3ccccc3F)C2)c1` (configuration not stated) was -7.52%; that for `CC(NC1(CNC(=O)CC2CCCC2)CCOCC1)c1ccccc1` (configuration not stated) was -1.67%.
The value for `CCC(C)n1cnc(S(=O)(=O)N(C)c2cccnc2N(C)C)c1` (configuration not stated) was -3.08%; that for `CN1CCCN(c2ccc(F)cc2CNC(=O)c2cccnc2)CC1` was -2.52%; that for `CC(C)NC(=O)C1CCC2(CCNCC2)C1` (configuration not stated) was 7.18%.
With `Cc1cc(F)c2c(c1)CCCN2Cc1nc2c(cnn2C)c(=O)[nH]1`, the cytotoxicity at 10 µM is 1.89%.
Turning to `Cc1cc(C)c2cc(CNCc3cccnc3)c3nn(C)c(=O)n3c2c1`, the cytotoxicity at 10 µM is -6.11%.
The value for `c1cc(CCN2CCCC2CN2CCCC2)ccn1` (configuration not stated) was -2.35%.
Regarding `CCc1nnsc1C(=O)N1CCCC1c1c(C)nn(C)c1OC` (configuration not stated), the cytotoxicity at 10 µM is -1.67%.
The value for `Cc1cc(C)c(CNC(=O)N2CCN(c3ccccn3)CC2)c(=O)[nH]1` was -9.95%; that for `O=c1c(=CS(=O)(=O)Nc2ccccc2)[nH]c(=O)n2cccc12` was 0.458%.
Take `CNC(=O)C(C)(C)N1CCC[C@H]1C(=O)NCC1CC1`: the cytotoxicity at 10 µM came out at 2.05%.
For `CSCCCNC(=O)C(c1ccccc1C)N(C)C` (configuration not stated) the value was 4.68%; for `CCOCc1ncn2c1CN(S(=O)(=O)c1ccc(OC)cc1)CC2`, 0.199%.
The value for `CC[C@@H](CO)Nc1nccc(-c2c[nH]c3cc(C(=O)OC)ccc23)n1` was 67.7%; that for `O[C@@H]1CCN(CC2CCOC2)[C@H]1Cc1ccccc1` (some centres not stated) was -7.98%.
The value for `Cc1cc(CS(=O)(=O)NC2CCCCC2)on1` was 2.92%; that for `Cc1nnc([C@@H]2C[C@H]3CN(C(=O)C4CC4)C[C@H]3O2)[nH]1` was 19.8%; that for `CN1C(=O)CCN(C(=O)C2CC=CC2)c2ccccc21` was 8.96%.
Regarding `CC(C)c1ccc(OCCNC(=O)CN2CCN(C)CC2C)cc1` (configuration not stated), the cytotoxicity at 10 µM was -13.2%.
`CC(=O)N1CCCC1C(=O)NCCOc1cc(C)cc(C)c1` (configuration not stated): the cytotoxicity at 10 µM is -10.5%.
The value for `CN(C)Cc1cc(=O)n2c(n1)CN(Cc1ccco1)CCC2` was 7.07%; that for `CCC[C@H]1CN(c2nc(CO)cs2)C[C@@H]1NC(=O)C1(COC)CC1` was -2.87%; that for `CCc1ccc(CN2CCCn3c(nc(Cn4ccnc4)cc3=O)C2)o1` was 4.29%.
For `c1coc(-c2nc(CNCCn3cccn3)cs2)c1` the value was -13.8%; for `CCNc1c(NC(=O)NC(C)C)c(=O)oc2ccccc12`, 1.1%.
For `Cc1ccc(-n2nnc(C(=O)NC(C)C)c2C2CC2)cc1` the value was -3.37%; for `CO[C@@H]1CN(c2ccccc2)S(=O)(=O)[C@@]12CCN(C(C)=O)C2`, 6.07%.
As to `COCc1ccc(C(=O)N2CC[C@@](O)(COC)C(C)(C)C2)o1`, the cytotoxicity at 10 µM is -2.69%.
As for `O=C(CN1CCN(CCO)CC1)NCCc1c(F)cccc1F`, the cytotoxicity at 10 µM is -9.83%.
Consider `COCCN(CC1CC1)c1nc(CCN)nc2sc(C)c(C)c12`, for which the cytotoxicity at 10 µM was 0.956%.
For `O=C1CC2(CCCNC2)C(=O)N1Cc1cccc(F)c1` (configuration not stated) the value was 3.56%.
For `Cn1nc(Cn2cccc2)c2c1CN(Cc1ccoc1)C2` the value was 2.96%; for `CC(C)CN1CCn2nc(CNc3ncnc4[nH]cnc34)cc2C1`, 6.88%; for `Cc1cccc(CN2CCCC[C@H]3CN(c4ncccn4)C[C@H]32)c1`, 1.18%.
The value for `CC(C)CN1CCCn2nc(CNC(=O)CCN)cc2C1` was -20.5%; that for `Cn1c(CO)cnc1SC1CCCN(c2ccccc2F)C1=O` (configuration not stated) was -4%.
Take `CCC(C)N1CCC2(CC1)CN(c1cncnc1)C(=O)CO2` (configuration not stated): the cytotoxicity at 10 µM is -0.414%.
The value for `CN1CCC(NC(=O)Nc2cnn(-c3ccccc3Cl)c2)C1=O` (configuration not stated) was -4.17%; that for `CCCn1cc(-c2cc(C(=O)N(C)C)c3ccc(C)cc3n2)cn1` was 4.99%; that for `CN(C)c1ccc(C(=O)N2C[C@@H](CN3CCCCC3)[C@@H](CO)C2)cc1` was -1.72%.
The value for `COc1ccc(CN2CCC3(CC2)CCN(CC(C)C)C3=O)cc1` was 3.17%; that for `CN(C)C1CC2(CCN(C(=O)NC3CC3)CC2)c2ccccc21` (configuration not stated) was -112%; that for `Cc1nnc2n1CCN(C(=O)c1cc(Cl)c(Cl)n1C)C2` was -4.05%.
For the compound `Cc1cc(=O)n2nc(Oc3ccc(F)c(F)c3)sc2n1`, the cytotoxicity at 10 µM was -15.8%.

Source of the values: ChEMBL document CHEMBL4513216, “Probing the Open Global Health Chemical Diversity Library for Multistage-Active Starting Points for Next-Generation Antimalarials” (ACS Infect Dis, 2020).
